Bioassay records deposited in PubChem BioAssay by Broad Institute.
miR-122 sensor – miR-122 Renilla sensor signal increase in Huh7, primary screen, miR-122 inhibitor project, cell-based, single point, plate reader | activation (reporter increase), % at 12.5 µM | hit rate 0.3% among 340,000 | Huh7 miR-122 Renilla luciferase sensor, 48 h; neutral wells = 0, positive control = 100;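 active means mean replicate activation score at least 90 and every replicate individually at or above 90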;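 further: higher luciferase means less miR-122 activity so hits act as miR-122 inhibitors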
CAL PDZ FP-1 – untagged CAL PDZ binding inhibitors, primary screen, biochemical, fluorescence polarization, HTS | Golgi-associated PDZ and coiled-coil motif-containing protein (Homo sapiens), Q9HD26 | inhibition, % at 24.9 µM | purified CAL PDZ, TMR-peptide fluorescence polarization, 1 h | AID 602252, 2012 | hit rate 0.92% among 300,000;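 active means mean inhibition of at least 30% with at least half of replicates also reaching 30%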;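 further: 0% = DMSO neutral control and 100% = excess unlabeled competitor peptide PRC23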
CAL PDZ FP-2 – CAL PDZ peptide-binding inhibitors, primary screen, biochemical, fluorescence polarization, Cer-tagged CAL PDZ, HTS; Golgi-associated PDZ and coiled-coil motif-containing protein (Homo sapiens), Q9HD26; purified CAL PDZ, TMR-peptide fluorescence polarization, 1 h; inhibition, % at 20 µM; hit rate 0.02% among 330,000; AID 504414, 2011;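 active means highest replicate inhibition of at least 40%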;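 further: plate controls were DMSO neutral control wells for no effect and unlabeled competitor peptide control wells for full effect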
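System: purified tagged CAL PDZ domain construct (CerCALP). Schedule: 1 h incubation at room temperature before polarization reading. Medium: 25 mM sodium phosphate pH 7.4, 150 mM NaCl, TCEP, IgG, Thesit. Read-out: percent inhibition from loss of millipolarization. Measured by: FP readout, S and P plane fluorescence. Probe or stimulus: fluorescent TMR peptide probe.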
ARNT-TACC3 inh – disruptors of ARNT/TACC3 protein interaction, primary screen, biochemical, AlphaScreen, single concentration; Transforming acidic coiled-coil-containing protein 3 (Homo sapiens), Q9Y6A5; AlphaScreen His-ARNT PAS-B/GST-TACC3 binding, luminescence; TACC3 fragment carries E629A point mutation; inhibition, % at 9.99 µM; hit rate 0.66% among 390,000; AID 623870, 2012;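 active means mean inhibition of replicates at least 50% and at least half of replicates each reaching 50%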;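 further: 0% = complete ARNT plus TACC3 wells and 100% = ARNT alone without TACC3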
PGC1a acetyl inh – inhibitors of PGC1a acetylation signal, primary screen, cell-based, U2OS, AlphaScreen, inhibitor mode; AlphaScreen anti-acetyl-lysine; with virally co-expressed GCN5 acetyltransferase; inhibition, % at 15.6 µM; hit rate 0.17% among 350,000; AID 651687, 2012;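 active means every replicate shows inhibition of at least 40%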;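 further: 0% = neutral control wells and 100% = positive control wells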
F508del corr – F508del CFTR correction, initial screen, CFBE line, single point | CFBE cells, YFP halide quenching; stimulated with forskolin plus potentiator P3; % fluorescence drop versus neutral controls | activity (quench increase), % at 7.58 µM | hit rate 0.36% among 350,000;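 active means mean added fluorescence quench of at least 8% versus neutral control, with both replicates also reaching 8%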;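 further: cells transiently co-express mutant CFTR-F508del with the halide-sensitive YFP; corrector assay measuring rescue of mutant channel to the surface after 24 h compound exposure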
Numbers without * were called inactive; / = no result given; [ ] = another dose, or the depositor's remark. Rows were chosen to be rich in hits. Some 1.7% of all compounds tested hit in one or more screens of this group.

SMILES	miR-122 sensor	CAL PDZ FP-1	CAL PDZ FP-2	ARNT-TACC3 inh	PGC1a acetyl inh	F508del corr
Cc1ccccc1S(=O)(=O)NNC(=O)C(=O)NNc1ccccn1	-6.1	-0.5	-1.3	70.2*	-3.9	/
Cc1cccc(NC(=O)Nc2ccc3c(c2)C(=O)N(C)[C@@H]2CC[C@@H](CC(=O)NCc4ccccc4Cl)O[C@@H]2CO3)c1	3.3[16.7 µM]	/	/	-6.4	-1.2	1.6
O=C(CN1CCOc2ccccc21)NCc1ccco1	1.2	/	-0.1	0.3	/	2.5
CCN(CCO)Cc1csc2ccc(C(C)(C)C)cc12	/	56.8*	-0.7	-26.4	/	/
Cc1ccsc1/C=N/Nc1ncnc2nc[nH]c12	/	2.0	0.5	58.3*	-16.0	0.1
O=C(COC(=O)CCSc1ccccc1)Nc1cc(F)ccc1F	/	46.2*	0.2	-5.4	/	6.7
O=C(c1ccc2c(c1)OCO2)N1CC(=O)N2[C@H](CO)[C@@H](c3ccc(C#CC4CCCC4)cc3)[C@@H]2C1	/	/	/	/	-9.2	3.6
COCC(=O)Nc1ccc2c(c1)C(=O)N(C)[C@@H]1CC[C@@H](CC(=O)NCCc3ccccc3)O[C@H]1CO2	7.7[16.7 µM]	/	/	15.2	8.9	0.1
C[C@@H]1CN([C@@H](C)CO)S(=O)(=O)c2ccc(-c3ccncc3)cc2O[C@@H]1CN(C)C(=O)CN(C)C	-11.7[16.7 µM]	/	/	0.2	1.3	2.9
CCCCNC(=O)N(O)C1N(/N=C/c2ccccc2F)C(=S)SC1(C)C (stereo unspecified)	116.0*	-2.0	-2.3	2.5	3.3	-7.0
COc1ccc(CN(C)C[C@H]2Oc3ccc(NS(=O)(=O)c4ccccc4)cc3CC(=O)N([C@H](C)CO)C[C@@H]2C)cc1	/	/	/	/	-7.0	-0.3
Cc1ccccc1-c1ccc([C@H]2[C@@H](CO)N3C(=O)CN(C(=O)c4ccccc4)C[C@@H]23)cc1	/	/	/	/	6.4	0.4
O=C(NCc1ccccn1)C(=O)N/N=C/c1ccccc1O	-4.6	6.4	0.1	63.8*	7.1	-0.8
Cc1ccc(N/N=C(\C#N)C(=N)N2CCCCCC2)cc1	/	30.2*	0.8	-0.2	5.7	2.0
COc1cc(C)c(CN2CCC(Oc3ccc(C(=O)N4CCCC4)cc3)CC2)cc1C	/	-0.3	-3.3	/	/	1.0
CCN(CC)CCCNC(=O)c1ccc(CS(=O)(=O)c2ccccc2OC)o1	-2.6	-2.0	1.3	-4.7	1.7	-2.3
Cc1cccc(NC(=O)CN2C(=O)N/C(=C/c3cc(C)n(-c4ccncc4)c3C)C2=O)c1	-6.0	-9.9	-0.7	2.2	2.6	/
CC(=O)NC12CC3CC(C1)CC(C(=O)Nc1cccc(S(=O)(=O)N4CCCCCC4)c1)(C3)C2	-9.5	193.7*	-1.9	1.3	-13.0	-1.1
Cc1cc(C(=O)N/N=C/c2ccc(N(C)C)cc2)c2ccccc2n1	/	-4.2	/	1.9	9.4	8.3*
CCN(CC)S(=O)(=O)c1ccc(N/N=C/c2ccc(O)cc2O)nc1	/	-7.5	-1.8	46.1*	/	/
CC(C)NC(=O)Nc1ccc2c(c1)C(=O)N([C@@H](C)CO)C[C@H](C)[C@H](CN(C)Cc1ccncc1)O2	3.3[16.7 µM]	/	/	9.0	-2.6	1.4
Cc1ccc(-c2nc3c(c(=O)[nH]c(=O)n3Cc3ccccc3)n2Cc2ccccc2)o1	/	8.2	-3.3	-2.2	/	-2.6
C[C@@H](NC(=O)C[C@@H]1C[C@H]2c3cc(NC(=O)CC4CC4)ccc3O[C@H]2[C@H](CO)O1)c1ccccc1	2.6[16.7 µM]	/	/	/	9.1	1.7
COC(=O)c1cc2ccsc2n1Cc1ccccc1F	1.3	-1.8	0.0	-4.1	-5.2	1.0
Cc1cc(=O)oc2cc(OCC(=O)N/N=C/c3ccccc3O)ccc12	-3.0	-0.4	-1.8	-3.5	2.8	0.4
SMILES	miR-122 sensor	CAL PDZ FP-1	CAL PDZ FP-2	ARNT-TACC3 inh	PGC1a acetyl inh	F508del corr
COc1ccc(C(=O)Oc2c(CN3CCOCC3)cc(Cl)c3cccnc23)cc1	-25.0	-0.7	-0.7	64.7*	2.1	/
CCC(C)c1ccccc1NC(=O)COC(=O)CCc1cc(OC)c(OC)c(OC)c1 (stereo unspecified)	/	83.2*	-0.7	-1.4	/	/
Cc1cc(C)c(NC(=O)c2ccc(S(=O)(=O)N(C)C)cc2)c(C)n1	/	-3.6	-2.2	-29.4	50.4*	-2.6
Cc1noc(C)c1S(=O)(=O)Nc1ccc2c(c1)C(=O)N([C@H](C)CO)C[C@@H](C)[C@H](CN(C)CC1CCCCC1)O2	-1.1[16.7 µM]	/	/	-2.6	4.4	-1.6
COc1ccc2c3c(n(C)c2c1)[C@@H](CO)N(C(=O)c1cccc(F)c1)CC31CCN(C(=O)c2cccc(F)c2)CC1	/	/	/	/	7.2	-0.7
C[C@@H](NC(=O)C[C@@H]1C[C@H]2c3cc(NC(=O)CC4CC4)ccc3O[C@H]2[C@@H](CO)O1)c1ccccc1	-1.8[16.7 µM]	/	/	-3.6	1.5	4.5
Cc1ccc(S(=O)(=O)N(C)C[C@@H]2OCCCC[C@@H](C)Oc3ccc(NS(=O)(=O)c4ccc(Cl)cc4)cc3C(=O)N([C@H](C)CO)C[C@@H]2C)cc1	0.0[16.7 µM]	/	/	-7.6	11.4	2.7
Cc1ccc2nc(SCC(=O)NC3CCCc4ccccc43)[nH]c2c1 (stereo unspecified)	/	83.5*	-1.3	-4.1	/	/
CCN(CC(=O)NCc1cccs1)C(=O)c1cc(=O)[nH]c2ccccc12	/	73.9*	-0.5	-7.5	/	-2.0
C[C@@H]1CN([C@@H](C)CO)C(=O)c2cc(NS(=O)(=O)c3ccccc3)ccc2O[C@@H]1CN(C)S(=O)(=O)c1cn(C)cn1	4.7[16.7 µM]	/	/	-8.9	-5.4	-0.1
COc1ccc(C(=O)NC(=S)NNC(=O)c2cnccn2)cc1	8.3	/	-0.4	59.0*	/	/
COc1ccc2[nH]cc(CCNC(=O)Cc3ccc(F)cc3)c2c1	-1.1	78.9*	-4.0	-0.5	-3.3	3.5
Cc1nc2cc(NS(=O)(=O)c3ccccc3F)ccc2s1	/	-21.2	-2.7	-3.3	-1.6	-2.3
Cc1cccc(N(O)C(=O)Nc2cccc(Cl)c2)c1	-2.1	31.3*	-1.5	-6.5	-2.4	-1.7
COc1ccc(-n2nc(C(=O)NCC(=O)N(C)Cc3ccccc3)c3ccccc3c2=O)cc1	-8.3	38.1*	-2.0	0.4	/	0.9
C/C=C/c1ccc(OC(C)=O)c(OC)c1	-6.6	-3.4	0.1	20.2*	/	-2.2
CN(Cc1ccc(Br)cc1)C(=O)CCN1C(=O)c2cccc([N+](=O)[O-])c2C1=O	-4.5	70.7*	0.6	-3.8	/	4.2
O=C(NC(C(=O)N/N=C/c1cc([N+](=O)[O-])ccc1O)c1n[nH]c(=O)c2ccccc12)c1ccccc1 (stereo unspecified)	4.6	/	-0.8	67.5*	/	0.8
COc1cc(OC)c(N(C)S(=O)(=O)c2cccc(C(=O)OCc3c(C)noc3C)c2)cc1Cl	/	2.6	-1.2	-4.8	/	1.4
COCC#Cc1cnc2c(c1)C(=O)N([C@H](C)CO)C[C@@H](C)[C@H](CN(C)C(=O)c1ccc(F)cc1)O2	-6.9[16.7 µM]	/	/	-9.6	-8.5	-0.2
